Compound activity (PubChem BioAssay)
KCNK3 inh = human KCNK3 channel inhibition, primary screen. O14649. CHO-KCNK3 thallium flux, FluxOR fluorescence; active compounds read low. B-score at 10 µM. 340,000 compounds, 0.84% hits;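 active = B-score under library mean minus 4 SD, starting fluorescence ratio at most library mean plus 5 SD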;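 also: more negative B-score means stronger inhibition of thallium flux through KCNK3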
Target sequence (O14649 whole entry, looked up): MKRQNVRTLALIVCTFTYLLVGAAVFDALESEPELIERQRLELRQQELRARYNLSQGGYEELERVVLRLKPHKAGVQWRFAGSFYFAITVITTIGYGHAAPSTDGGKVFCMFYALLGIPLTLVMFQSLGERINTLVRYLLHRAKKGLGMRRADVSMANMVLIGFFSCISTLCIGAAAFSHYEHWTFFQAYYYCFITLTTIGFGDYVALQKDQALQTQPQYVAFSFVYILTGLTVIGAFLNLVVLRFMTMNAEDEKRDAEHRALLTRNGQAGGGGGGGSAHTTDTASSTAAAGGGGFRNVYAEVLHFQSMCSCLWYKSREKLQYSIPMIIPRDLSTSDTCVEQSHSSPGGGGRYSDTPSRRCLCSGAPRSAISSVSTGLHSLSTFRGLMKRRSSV
hERG rescue = shields human hERG channel from block by proarrhythmic agents. Q12809. activation (rescue from dofetilide block), less the hit threshold, % at 10 µM. CHO-hERG, FluxOR thallium flux, dofetilide IC70 present. 310,000 compounds, 0.51% hits;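 active = activation above the mean of controls blocked by dofetilide plus 5 SD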;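 also: thallium influx through hERG after potassium depolarization seen as dye fluorescence rise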
Kir21 inh = inhibitors of mouse Kir2.1 inward-rectifier potassium channel | P35561 | HEK293-Kir2.1, FluxOR thallium flux fluorescence; active compounds read low | B-score at 10 µM | 310,000 compounds, 0.85% hits | AID 1672;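 active = fluorescence ratio B-score at or below minus 3 SD of library scores, with starting-brightness B-score within 2 SD, cut at about -4.2 in these data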;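 also: channel flux triggered by added potassium and thallium sulfate stimulus; B-score of peak minus minimum fluorescence over baseline after thallium stimulus; more negative B-score means stronger Kir2.1 block with less thallium influx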
KCNQ1 inh = human KCNQ1 channel inhibition. 310,000 compounds, 1.3% hits. P51787. CHO-K1 KCNQ1, FluxOR thallium flux fluorescence; active compounds read high. B-score at 10 µM;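 active = compounds whose thallium flux B-score, printed positive for inhibition, exceeds three library SD while starting fluorescence stays within three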;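 also: channel opened by potassium depolarization with thallium stimulus after 20 min compound exposure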
KCNK9 inh = human KCNK9 channel inhibition; Q9NPC2; HEK293 KCNK9, FluxOR thallium flux fluorescence; active compounds read low; B-score at 10 µM; 310,000 compounds, 1.2% hits; AID 488922;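 active = ratio B-score over 3 SD below the library mean, with starting fluorescence within 5 SD of its mean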;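 also: negative B-score means less thallium flux so channel inhibition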
KCNQ1 act = human KCNQ1 channel potentiation or activation. B-score at 10 µM. P51787. AID 2648. 310,000 compounds, 0.35% hits. CHO-K1 KCNQ1, thallium flux FluxOR fluorescence; active compounds read high;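 active = fluorescence ratio B-score, a plate-corrected score, at least three library SD, with initial intensity B-score within 5 SD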
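Test system: CHO-K1 cells stably expressing KCNQ1 / Medium: assay buffer / Also added: depolarizing K+/Tl+ stimulus, K2SO4 and Tl2SO4 each 12.5 mM in 5x stock / Incubation: 90 min dye loading and 20 min compound exposure, both at room temperature / Signal: thallium influx via FluxOR fluorescence, kinetic imaging / Evaluation: B score of baseline-normalized fluorescence ratio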
KCNK3 inh conf = human KCNK3 channel inhibition, confirmation assay; shares compounds with KCNK3 inh; CHO-KCNK3 thallium flux, FluxOR fluorescence; 0% buffer, 100% carvedilol maximal block; ratio percent of control, % at 10 µM; 2,400 compounds, 99% hits;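 active = ratio percent of control, averaged over triplicates, above buffer control mean plus 5 SD, cut at about 64% in these data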;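 also: ratio is the fluorescence rise from min to max over baseline after thallium stimulus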
KCNK3 uninduced = activity in cells without induced KCNK3 expression. shares compounds with KCNK3 inh. non-induced KCNK3 parental cells, FluxOR thallium flux; active compounds read low. thallium flux ratio (lower = more inhibition) at 10 µM. 2,400 compounds, 40% hits;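 active = thallium flux ratio, averaged over three wells, more than 5 SD below the buffer control mean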;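 also: host cells are CHO cells without KCNK3 induction; ratio is peak minus trough fluorescence over baseline then normalized to buffer controls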
* = called active by the depositor; i = inactive; . = no result shown. Sampled rows, rich in hits. Any-hit rate of the full collection: about 3.8%.

SMILES	KCNK3 inh	hERG rescue	Kir21 inh	KCNQ1 inh	KCNK9 inh	KCNQ1 act	KCNK3 inh conf	KCNK3 uninduced
CC(C)NC(=S)N/N=C1\CCCCc2ccccc21	i	0	-2.2	i	i	i	.	.
COCC(C)n1c(SCc2cc(C(=O)OC)c(C)o2)nc2ccccc2c1=O (stereo not drawn)	-8.9*	-12	-1.3	i	i	i	90*	i
O=C1OC(c2cccs2)=N/C1=C\c1ccc(-c2ccccc2Cl)o1	i	-21	-2.9	i	-7.9*	i	141*	0.11*
CC[C@H](C)/C=C(C)/C=C/C1=CC2=CC(=O)[C@]3(C)OC(=O)[C@@H](C(C)=O)[C@@H]3C2=CO1	-9*	-24	-1.7	6*	i	i	122*	0.078*
CC1CCN(CCCn2c(=S)[nH]c3ccccc3c2=O)CC1	i	-6	1.9	i	i	i	.	.
COc1ccc(O)c(C(=O)c2cnn(-c3ccc(Cl)cc3)c2)c1	-12*	-4	0.34	i	i	i	92*	i
CCOC(=O)/C(C#N)=C/c1ccc(OC)c(OC)c1	i	-10	0.36	i	i	i	.	.
O=C(Nc1cccc(S(=O)(=O)N2CCOCC2)c1)C1COc2ccccc2O1 (stereo not drawn)	i	.	.	.	.	.	.	.
CCc1ccccc1N(C)S(=O)(=O)c1ccc(-c2cc(C)no2)s1	-9.9*	-6	0.97	i	i	i	113*	i
CCCCc1nc(N2CCOCC2)c(C#N)c2c1CCCC2	-11*	-11	0.07	i	i	i	108*	i
CN(C(=O)c1ccc(COc2ccccc2Cl)o1)c1ccccc1	-9.9*	-3	-3.2	i	i	i	82*	i
O=C(NC1CCN(Cc2ccccc2)CC1)c1ccccc1OCc1ccccc1	-10*	-9	-4.3*	i	i	i	99*	i
CC(=O)Nc1ccc(NC(=O)C(C)OC(=O)c2ccccc2NS(=O)(=O)c2cccs2)cc1 (stereo not drawn)	i	-11	-0.81	i	i	i	.	.
Cc1cccc2c1-c1sc(C(=O)N3CCCCC3)cc1CO2	-12*	-6	1.6	i	i	i	90*	i
CCC(C)N(C(=O)CSc1nc(-c2cccs2)nc2ccccc12)C1CCS(=O)(=O)C1 (stereo not drawn)	i	.	.	.	.	.	.	.
COC(=O)[C@@]1(Cc2ccccc2)[C@H]2C(=O)N(Cc3ccccc3)C(=O)[C@H]2[C@H]2CN=C(SC)N21	i	.	.	.	.	.	.	.
COc1ccccc1NC(=O)c1ccc(COc2ccccc2OC)cc1	-8.8*	-8	-0.02	i	i	i	103*	i
Cc1cc(NC(=O)c2cccnc2)ccc1NC(=O)c1cc2ccccc2o1	i	-2	-0.82	i	i	i	.	.
CSc1nc(N)nc2c1ncn2Cc1ccccc1	i	.	.	.	.	.	.	.
c1ccc(-c2csc3ncnc(N4CCOCC4)c23)cc1	i	-11	-0.48	i	i	i	.	.
CCn1c2ccccc2c2cc(/C=N/NC(=O)c3ccncc3)ccc21	-11*	-15	0.08	i	i	i	116*	0.14*
COc1ccc(C(C(=O)NC2CCCC2)N(Cc2ccccc2)C(=O)c2nsc(Cl)c2Cl)cc1 (stereo not drawn)	i	-7	-1.2	i	i	i	.	.
O=C(NCC(=O)N(c1ccc(F)cc1)C(C(=O)NC1CCCC1)c1cccnc1)c1ccco1 (stereo not drawn)	i	-10	-0.75	i	i	i	.	.
O=C(COc1ccc(Br)cc1)N1CCN(c2ncccn2)CC1	i	.	.	.	.	.	.	.
CCCSc1nc(NCc2ccco2)c2c3c(sc2n1)COC(C)(C)C3	-9.6*	-11	0.41	6*	i	i	108*	i
SMILES	KCNK3 inh	hERG rescue	Kir21 inh	KCNQ1 inh	KCNK9 inh	KCNQ1 act	KCNK3 inh conf	KCNK3 uninduced
CC[C@@H]1C/C=C\Cc2ccccc2[C@H](C(=O)C[C@H](O)CC(C)=O)OC1=O	i	.	.	.	.	.	.	.
O=C(C1CC(c2ccccc2O)=NO1)N1CCc2ccccc2C1 (stereo not drawn)	-9*	-3	0.12	i	i	i	99*	i
NC(=O)c1ccc(NC(=O)CCN=C2NS(=O)(=O)c3ccccc32)cc1	i	-11	0.38	i	i	i	.	.
O=C(N/N=C/c1ccccc1F)NC12CC3CC(CC(C3)C1)C2	i	3	1.1	i	i	i	.	.
Cc1ccccc1-c1cc(-c2ccccc2O)on1	-9.2*	-7	1.4	i	i	i	118*	i
O=C1OC[C@H](Cc2ccc3c(c2)OCO3)/C1=C\c1ccc2c(c1)OCO2	-9.7*	-11	0.33	i	i	i	133*	i
COc1ccc(C2C(C(=O)c3ccco3)=C(O)C(=O)N2Cc2cccnc2)cc1OC (stereo not drawn)	-9.3*	0	0.85	i	i	i	64*	i
Cc1sc(NC(=O)c2ccco2)nc1-c1ccc2c(c1)CC(C)N2C(=O)C1CC1 (stereo not drawn)	-9.4*	-20	-1.2	6*	i	i	101*	i
Oc1[nH]c2ccccc2c1N=Nc1ncnc2c1oc1ccccc12	.	-11	-0.49	i	i	i	.	.
CCOc1ccc(CCNC(=O)COC(=O)c2cccc(S(=O)(=O)N3CCOCC3)c2)cc1OCC	i	-14	0.51	i	i	i	.	.
O=C(Nc1ccccc1N1CCOCC1)c1ccc([N+](=O)[O-])s1	i	.	.	.	.	.	.	.
O=C(O)c1cn(C2CC2)c2cc(N3CCN(S(=O)(=O)c4ccc5c(c4)OCCO5)CC3)c(F)cc2c1=O	i	-24	-0.63	i	i	i	.	.
Fc1ccc(CNC(=S)NCc2cccc(Cl)c2)cc1	-9.4*	-20	-4.4*	i	i	i	113*	i
Cc1cccc(N=c2oc3cc(O)ccc3cc2C(N)=O)c1	-8.8*	-14	-1.1	i	i	i	113*	i
